Results as given in article PMC2828288 (Journal of medicinal chemistry, 2010).
Like-named read-outs stand apart in the source and are kept apart here.

Legend:
total brain 2-AG levels = conditions: upon administration to mice; cited from earlier work
FAAH [1] = target: T1, FAAH (Mus musculus, UniProt O08914); conditions: mice, 20 mg/kg intraperitoneally, or 100 mg/kg orally; cited from earlier work
T1 sequence (O08914 1-579): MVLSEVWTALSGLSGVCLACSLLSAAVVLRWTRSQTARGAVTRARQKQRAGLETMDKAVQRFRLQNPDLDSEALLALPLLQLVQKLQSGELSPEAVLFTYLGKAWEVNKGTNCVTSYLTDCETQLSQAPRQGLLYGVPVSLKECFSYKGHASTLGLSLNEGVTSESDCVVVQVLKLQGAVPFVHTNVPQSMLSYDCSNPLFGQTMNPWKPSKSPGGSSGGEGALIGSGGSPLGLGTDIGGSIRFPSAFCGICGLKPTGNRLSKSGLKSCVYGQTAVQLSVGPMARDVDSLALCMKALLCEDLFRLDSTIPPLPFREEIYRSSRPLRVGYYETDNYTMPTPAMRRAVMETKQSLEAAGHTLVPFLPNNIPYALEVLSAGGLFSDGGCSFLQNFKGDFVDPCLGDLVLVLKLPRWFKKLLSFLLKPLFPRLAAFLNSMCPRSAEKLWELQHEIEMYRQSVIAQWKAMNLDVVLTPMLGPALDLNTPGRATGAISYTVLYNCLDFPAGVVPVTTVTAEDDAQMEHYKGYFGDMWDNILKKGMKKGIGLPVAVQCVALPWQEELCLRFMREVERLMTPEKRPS

MAGL [2] = conditions: mice, 20 mg/kg intraperitoneally, or 100 mg/kg orally; cited from earlier work
NTE [3] = target: T2, NTE (Mus musculus, UniProt Q3TRM4); conditions: mice, 20 mg/kg intraperitoneally, or 100 mg/kg orally; cited from earlier work
T2 sequence (Q3TRM4 1-1355): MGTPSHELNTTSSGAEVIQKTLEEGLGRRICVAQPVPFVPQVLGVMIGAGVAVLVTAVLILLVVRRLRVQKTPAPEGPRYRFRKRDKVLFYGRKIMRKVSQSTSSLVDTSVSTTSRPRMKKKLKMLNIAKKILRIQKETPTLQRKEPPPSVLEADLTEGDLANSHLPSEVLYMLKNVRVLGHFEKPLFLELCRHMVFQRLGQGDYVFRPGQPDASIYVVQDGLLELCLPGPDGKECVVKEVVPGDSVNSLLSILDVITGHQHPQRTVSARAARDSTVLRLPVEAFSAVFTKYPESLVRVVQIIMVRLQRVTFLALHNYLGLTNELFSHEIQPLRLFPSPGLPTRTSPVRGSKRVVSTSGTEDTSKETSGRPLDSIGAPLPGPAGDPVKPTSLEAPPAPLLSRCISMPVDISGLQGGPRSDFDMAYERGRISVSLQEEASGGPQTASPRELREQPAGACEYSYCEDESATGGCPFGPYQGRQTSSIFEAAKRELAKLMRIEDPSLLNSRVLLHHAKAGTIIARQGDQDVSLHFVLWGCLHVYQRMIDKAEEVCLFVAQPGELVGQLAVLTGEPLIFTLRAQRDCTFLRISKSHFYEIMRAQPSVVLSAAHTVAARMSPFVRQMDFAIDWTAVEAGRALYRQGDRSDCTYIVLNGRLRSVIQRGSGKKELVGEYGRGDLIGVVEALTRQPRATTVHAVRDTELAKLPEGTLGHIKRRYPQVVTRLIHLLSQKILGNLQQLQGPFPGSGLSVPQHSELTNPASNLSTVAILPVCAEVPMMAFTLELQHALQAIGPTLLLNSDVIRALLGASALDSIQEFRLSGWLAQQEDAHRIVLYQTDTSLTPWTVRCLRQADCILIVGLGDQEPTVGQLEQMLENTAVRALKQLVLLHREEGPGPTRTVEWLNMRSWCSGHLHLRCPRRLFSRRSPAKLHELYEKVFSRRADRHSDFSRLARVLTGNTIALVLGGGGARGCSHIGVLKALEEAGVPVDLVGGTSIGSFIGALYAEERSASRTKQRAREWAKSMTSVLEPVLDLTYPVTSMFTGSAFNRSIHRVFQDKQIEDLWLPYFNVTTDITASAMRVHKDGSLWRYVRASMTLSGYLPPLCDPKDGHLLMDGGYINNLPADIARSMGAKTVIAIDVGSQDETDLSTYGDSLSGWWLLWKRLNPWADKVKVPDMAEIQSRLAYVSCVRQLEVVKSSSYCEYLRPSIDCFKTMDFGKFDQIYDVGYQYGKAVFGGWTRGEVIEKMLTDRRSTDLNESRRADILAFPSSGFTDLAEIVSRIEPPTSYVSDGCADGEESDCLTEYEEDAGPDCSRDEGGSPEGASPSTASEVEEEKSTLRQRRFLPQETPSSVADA

[4] = mice, 20 mg/kg i.p. daily for 6 days; cited from earlier work
FAAH [5] = target: T1, FAAH; test: FAAH activity after in vivo administration to mice; conditions: administration to mice at doses that reduced MAGL activity; data not shown
[6] = test system: serine hydrolases in the mouse brain membrane proteome; type: biochemical; conditions: competitive ABPP
Outline: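 Mouse brain tissue Dounce-homogenized in PBS pH 7.5, spun at 1,400 × g for 5 min, then at 64,000 × g for 45 min; the membrane pellet was resuspended in PBS by sonication. Proteome at 1 mg/ml was preincubated with test compound at the indicated concentrations for 30 min at 37 °C. FP-rhodamine (1 μM final) was then added for 30 min at 25 °C, followed by SDS-PAGE and in-gel fluorescence scanning.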

MAGL [7] = test: Competitive ABPP; type: biochemical, mouse; conditions: brain proteome
NTE [8] = target: T2, NTE; test: NTE activity after in vivo administration to mice; conditions: 20 mg/kg, i.p., data not shown

Structure (SMILES): O=C(Oc1ccc([N+](=O)[O-])cc1)N1CCC(C(O)(c2ccc3c(c2)OCO3)c2ccc3c(c2)OCO3)CC1 [Compound 1, 4-nitrophenyl 4-(dibenzo[d][1,3]dioxol-5-yl(hydroxy)methyl)piperidine-1-carboxylate]
- elevation of total brain 2-AG levels (total brain 2-AG levels): > 8 fold

Structure (SMILES): O=C(Oc1ccc([N+](=O)[O-])cc1)N1CCN(Cc2cccc(Oc3ccccc3)c2)CC1 [Compound 2]
- FAAH blockade in vivo (FAAH [1]): completely blocked
- MAGL blockade in vivo (MAGL [2]): completely blocked
- NTE inhibition in vivo (NTE [3]): no inhibition of NTE was observed
- death or overt signs of discomfort on chronic administration [4]: did not produce death or overt signs of discomfort

Structure (SMILES): O=C(Oc1ccc([N+](=O)[O-])cc1)N1CCN(C(c2ccc(F)cc2)c2ccc(F)cc2)CC1 [Compound 5]
- FAAH activity in vivo (FAAH [5]): significantly blocked FAAH activity

Structure (SMILES): COc1ccc(C(O)(c2ccc(OC)cc2)C2CCN(C(=O)Oc3ccc([N+](=O)[O-])cc3)CC2)cc1 [Compound 6]
- FAAH activity in vivo (FAAH [5]): significantly blocked FAAH activity

Structure (SMILES): CN(CCC(c1ccccc1)c1ccccc1)C(=O)Oc1ccc([N+](=O)[O-])cc1 [Compound 9a, 4-nitrophenyl 3,3-diphenylpropyl(methyl)carbamate]
- activity against FAAH, MAGL and other serine hydrolases [6]: inactive

Structure (SMILES): CN(C(=O)Oc1ccc([N+](=O)[O-])cc1)C(c1ccccc1)c1ccccc1 [Compound 9b, 4-nitrophenyl benzhydryl(methyl)carbamate]
- activity against FAAH, MAGL and other serine hydrolases [6]: inactive

Structure (SMILES): COc1ccc(C(O)(c2ccc(OC)cc2)C2CCN(C(=O)Oc3ccc([N+](=O)[O-])cc3)C2)cc1 (stereo not drawn) [Compound 15, 4-nitrophenyl 3-(hydroxybis(4-methoxyphenyl)methyl)pyrrolidine-1-carboxylate]
- activity against FAAH, MAGL and other serine hydrolases [6]: inactive

Structure (SMILES): COc1ccccc1C(O)(c1ccccc1OC)C1CCN(C(=O)Oc2ccc([N+](=O)[O-])cc2)CC1 [Compound 33b, 4-nitrophenyl 4-(hydroxybis(2-methoxyphenyl)methyl)piperidine-1-carboxylate]
- selectivity for MAGL over FAAH (MAGL [7]): ~ 10 fold

Structure (SMILES): COc1ccc(C(O)(c2ccc(OC)c(OC)c2)C2CCN(C(=O)Oc3ccc([N+](=O)[O-])cc3)CC2)cc1OC [Compound 33c, 4-nitrophenyl 4-(bis(3,4-dimethoxyphenyl)(hydroxy)methyl)piperidine-1-carboxylate]
- Selectivity (MAGL [7]; MAGL over FAAH (ratio of IC50s)): >38
- selectivity for MAGL over FAAH (MAGL [7]): 40–400 fold

Structure (SMILES): O=C(Oc1ccc([N+](=O)[O-])cc1)N1CCN(Cc2ccc(-c3ccccc3)s2)CC1 [Compound 36h, 4-nitrophenyl 4-((5-phenylthiophen-2-yl)methyl)piperazine-1-carboxylate]
- NTE inhibition in vivo (NTE [8]): inhibited NTE

Structure (SMILES): O=C(Oc1ccc([N+](=O)[O-])cc1)N1CCN(Cc2cccc(Oc3cc(Cl)cc(Cl)c3)c2)CC1 [Compound 36q, 4-nitrophenyl 4-(3-(3,5-dichlorophenoxy)benzyl)piperazine-1-carboxylate]
- activity against FAAH, MAGL and other serine hydrolases [6]: unable to inhibit any of the hydrolases
